# From PubChem
# The entries come from a sample that favours hits as a whole.
# INS promoter act: TRM-6 insulin promoter activation; 130,000 tested, 0.81% active; activation, % at 2 µM; TRM-6 cells, insulin promoter eGFP reporter, imaging; plate-scaled: unstimulated 0, stimulated control 100; AID 1296;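 active means activation at 2 µM above a set limit, confirmed on inspection of the cell images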;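 further: share of cells whose green reporter signal exceeds an intensity cutoff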
#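 Test system: human fetal islet-derived TRM-6 cells with tamoxifen-inducible insulin promoter–eGFP reporter; schedule: overnight tamoxifen, then two-day compound incubation at 37 °C; measured by: high-content imaging of fixed cells with Hoechst nuclear stain; evaluation: percent cells above green-intensity threshold, converted to percent activation versus plate controls; control set: stimulated and unstimulated wells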
# * marks the source's active call; other numbers are inactive results; + = active, no number.
SMILES,INS promoter act
C=CCNC(=S)Nc1sc2c(c1C#N)CCCC2,105.3
CCN(c1ccccc1)S(=O)(=O)c1ccc(C(=O)NCCCn2ccnc2)cc1,9.1
O=C(NCC1CCCO1)c1cc(-c2ccc(Cl)cc2Cl)on1 (stereo unspecified),85.7*
CC(C)c1cc(N=NC(N)=O)cc(C(C)C)c1O,-4.8
Cc1ccccc1-c1noc(-c2cccs2)n1,-80.0
COc1ccc(NCC(=O)N/N=C/C(C)c2ccccc2)cc1 (stereo unspecified),-9.1
NC(=O)C1CCN(C(=O)Cn2cccc2C(=O)c2ccccc2)CC1,-9.9
CCOC(=O)CNC(=O)c1cn(CC(C)C)c(=O)c2cc(OC)c(OC)cc12,0.0
CN(C)c1ccc(/C=C2\CCC/C(=C\c3ccccc3)C2=O)cc1,120.4
CCCN(Cc1cc2cc(C)ccc2[nH]c1=O)S(C)(=O)=O,-91.7
O=C(O)CC1SC(=Nc2ccccc2)N(c2ccccc2)C1=O (stereo unspecified),3.8
CCC(CC)NC(=O)COc1ccc(OC)cc1C=O,-7.1
COc1ccc(CCNC(=O)CSc2ncn[nH]2)cc1,-85.7
C=CCN(c1ccccc1)S(=O)(=O)c1c(C)[nH]c(=O)[nH]c1=O,0.0
O=C1c2cccc3c(O)ccc(c23)C(=O)N1Cc1ccccc1,233.3*
CCC(C)n1ncn(-c2ccc(N3CCN(c4ccc(OC)cc4)CC3)cc2)c1=O (stereo unspecified),-3.4
COC(=O)c1ccccc1S(=O)(=O)N1Cc2cc([N+](=O)[O-])ccc2Oc2ccccc21,0.0
Cc1ccc(S(=O)(=O)NC(c2ccccc2)C(C)C(=O)n2nc(C)cc2C)cc1 (stereo unspecified),117.4*
CCOC(=O)c1ccc(CNCc2ccc(Br)cc2)cc1,0.0
COC(=O)c1cn(NC(=O)c2cccc(F)c2)c(=O)c2ccccc12,-6.5
Cc1cc(C)c2c(=O)[nH]c(SCc3ccc([N+](=O)[O-])cc3)nc2n1,0.0
O=C(O)c1ccc(CS(=O)c2cccc(C(F)(F)F)c2)o1 (stereo unspecified),40.0
Cc1cccc(OCC(=O)N/N=C2/SCC(=O)N2Cc2ccco2)c1,2.4
O=c1cc(O)nc(SCc2ccccc2)[nH]1,525.0*
O=C1N/C(=N\c2ccccn2)SC1Cc1ccc(Cl)cc1 (stereo unspecified),450.0*
SMILES,INS promoter act
Cc1cccc(OCCCCc2c(C)n[nH]c2C)c1C,0.0
Cc1cc2cc(CCNC(=O)C(=O)c3c[nH]c4ccccc34)c(=O)[nH]c2cc1C,0.0
Cc1ccc(CC2S/C(=N/c3ccccn3)NC2=O)cc1 (stereo unspecified),0.0
CCOC(=O)/C=c1\s/c(=C\c2c(OCC)ccc3ccccc23)c(=O)n1CC(=O)NCC1CCCO1 (stereo unspecified),184.6
Cc1ccc(C(=O)NN(CCC(=O)NC(C)(C)C)C2=NS(=O)(=O)c3ccccc32)cc1,0.0
CCN(CC)CCn1cnc2c([nH]c3cccc(OC)c32)c1=O,-9.5
Fc1cccc(-c2cc3nc4c(c(N5CCC6(CC5)OCCO6)n3n2)CCCC4)c1,-3.8
COCCN(C(=O)c1csnn1)C(C(=O)NC(C)(C)C)c1cccc(OC)c1 (stereo unspecified),-5.4
Cc1cc(NC(=O)c2ccc3c(c2)C(=O)N(C)C3=O)no1,-7.1
CCCN1C(=O)/C(=C\C=C2/Sc3ccccc3N2CC)SC1=S,387.8*
Cc1cc(C(F)(F)F)nn1CC(=O)N(C)C1CCCCC1,-6.7
COc1ccc(/C(O)=C2/C(=O)C(=O)N(CCN(C)C)C2c2cccnc2)cc1OC (stereo unspecified),7.1
O=C1NC(=O)C(CC(=O)N(Cc2ccco2)C2(C(=O)NC3CCCC3)CCCCC2)N1 (stereo unspecified),0.0
O=C(NNC(=O)C1CC(c2cccs2)=NO1)NC1CCCCC1 (stereo unspecified),106.7
CCC/C=N/NC(=O)C1COc2ccccc2O1 (stereo unspecified),7.1
O=C(Cn1cnc2ccccc21)OCC(=O)N1CCc2ccccc2C1,4.3
COc1cc(/C=C(\C#N)c2nc3ccccc3s2)ccc1OCC(=O)Nc1ccccc1,162.1
CCOC(=O)c1cc(C(C)(C)C)oc1CNC(=O)c1c(C)oc2c1CCCC2,493.3*
CN(C)/C=N/c1ncc(C(=O)OC(C)(C)C)s1,0.0
CC(C)CCOC(=O)C1C(c2ccccc2)C(C(=O)O)C1c1ccccc1 (stereo unspecified),0.0
CN(C)c1nc(NS(=O)(=O)c2ccc(Cl)cc2)nc(N(C)C)n1,-71.4
O=C(COC(=O)CC(c1ccccc1)c1ccccc1)Nc1c(F)cccc1F,-3.7
O=C(CSc1ccc(-c2ccccc2)nn1)NCc1ccco1,443.8*
COC(=O)c1ccccc1NC(=O)c1ccc(COc2ccccc2)o1,584.6*
Clc1ccccc1N/N=C/c1ccc2c(c1)OCO2,-64.3
SMILES,INS promoter act
COc1cccc(C2Nc3ccccc3C(=O)N2O)c1O (stereo unspecified),7.1
CCOc1ccc(N2C(=O)CC(SCC(=O)O)C2=O)cc1 (stereo unspecified),6.7
CCCCNC(=O)C1CC(c2c(Cl)cccc2Cl)=NO1 (stereo unspecified),8.9
CCOC(O)[C@H]1N[C@@H](c2ccc(Cl)cc2)[C@@H]([N+](=O)[O-])[C@@H]1c1ccccc1 (stereo partly specified),6.7
Cc1ccc(-n2c(CNc3ccc(F)cc3)nnc2SCC(=O)N2CCCC2)cc1,161.5*
CC(=O)N[C@@H](C)C(=O)OC(C)C(=O)Nc1cccc([N+](=O)[O-])c1 (stereo partly specified),391.7*
COc1cc(S(=O)(=O)N2CCN(C(=O)c3ccccc3F)CC2)c(OC)cc1NC(C)=O,-3.2
O=C(O)c1ccc(C(=O)Nc2cccc(NC(=O)C3CCCO3)c2)cc1 (stereo unspecified),-5.7
C=CCN(c1ccc(C(=O)NCCc2ccccc2)cc1)S(C)(=O)=O,0.0
Cc1ccc(CSCC(=O)N/N=C/c2cccc(OC3CSC3)c2)cc1,2.9
C=CCn1c(CCNC(=O)c2cccs2)nnc1SCC(=O)Nc1cccc(C(C)=O)c1,219.0
Cc1ccc2c(n1)CC(C)(C)C/C2=N\O,-90.5
Cc1ncsc1C(=O)O,0.0
CCOC(=O)N1CCN(C(=O)/C=C/c2cccc([N+](=O)[O-])c2)CC1,0.0
COC(=O)CCN(C(=O)c1ccc(C)c([N+](=O)[O-])c1)c1ccccn1,+
COc1cc(OC)cc(-c2nn[nH]n2)c1,-3.4
CCC(C)(C)NC(=O)C(c1ccncc1)N(Cc1ccc(C)cc1)C(=O)c1csnn1 (stereo unspecified),0.0
CCCN(CCC)C(=O)CCSCCC(=O)N(CCC)CCC,-9.4
O=C(c1cccc(S(=O)(=O)N2CCCCC2)c1)N1CCc2ccccc21,5.3
Clc1ccc(-c2nnc(-c3ccccc3)o2)c(Cl)c1,115.4
Cc1cc(C)cc(Nc2c(F)c(F)c(F)c(F)c2C(=O)O)c1,8.3
C=C(C)c1cccc(C(C)(C)NC(=O)N(C)C2CCN(C)CC2)c1,260.0*
O=C(CSc1ccc(-c2ccccn2)nn1)NCc1ccccc1,-8.3
COCCNC(=S)NC(=O)c1ccc(C(C)(C)C)cc1,-5.9
CCOC(=O)C1CCCN(S(=O)(=O)c2cccs2)C1 (stereo unspecified),462.5*
CCOC(=O)c1cccc(N2C(=O)c3ccccc3S2(=O)=O)c1,18.8
CCN(CC)CCn1c(N)cc(=O)[nH]c1=O,0.0
CCOC(=O)COc1c(/C=N\OC)cc(Cl)cc1OC,136.4
COc1cccc(CSc2nnc(-c3ccc(F)cc3)o2)c1,6.1
Cc1ccc(NC(=O)N/C=C/c2ccco2)cc1,-6.7
